Laboratory results reported in the EternaBench riboswitch data.

Test system: MS2 coat protein
Experiment: apparent Kd, MS2 coat protein; higher = weaker binding; RNA-MaP array; FMN 200 µM where present
Procedure, shortened: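 Stalled E. coli RNA polymerase transcribed each design on Illumina sequencing-chip clusters. The clusters were titrated with SNAP-549-labelled MS2 coat protein, starting at 0.7 or 1.5 nM and doubling up to 3 µM, first without ligand and then with constant ligand, in 100 mM Tris-HCl pH 7.5, 80 mM KCl, 4 mM MgCl2, BSA, DTT, yeast tRNA and Tween-20. Green signal was normalised to red-channel RNA signal and to the control-cluster median Fmax. The apparent Kd is the median of filtered binding-curve fits made for each cluster.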

[1] = designed as: OFF switch for flavin mononucleotide, no ligand
[2] = ligand present: flavin mononucleotide, designed as: OFF switch for flavin mononucleotide
[3] = designed as: ON switch for flavin mononucleotide, no ligand
[4] = ligand present: flavin mononucleotide, designed as: ON switch for flavin mononucleotide

Row | Sequence | apparent Kd [1] | apparent Kd [2] | apparent Kd [3] | apparent Kd [4]
1 | UGAUCACAUGAGGAUCACCCAUGUCAGGAUAUCGUCACUGGAGCUUCGGCUCCAGUGACGAGAAGGGAUAUAAU | 91.5 nM | 197 nM | – | –
2 | CACGAUGAUGUAGGAUAUAUGCUGGAAUACAGCAUAGAAGGACAUGAGGAUCACCCAUGUUAAGUGCCUCCAAGUAACAUCGUG | 15.4 nM | 22.4 nM | – | –
3 | UUAAUUUGAUGAUAUUAUGAUAUUAGAAGGCUGUACAUGUUGAUACAUGAGGAUCACCCAUGUAUAGAGGAUAUAGACAAUUUU | 27.8 nM | 57.3 nM | – | –
4 | GCCAGGAUGUAAGGAUAUGCUGAGGAAUACUCAGCAGAAGGUACAUGAGGAUCACCCAUGUAAUCCAAUAAUAAAUAACCUGGC | 11.3 nM | 23.4 nM | – | –
5 | UGAUAGGACAGAGGAUAUACGUGCUAGAGAUACUAGCAAAAUUUCCUCACAUGAGGAUCACCCAUGUAGAAGGCUGUCCUAUCU | 47.8 nM | 1100 nM | – | –
6 | AAUAUAAAAGAGCUGGAUACUCAAACAUGAGGAUCACCCAUGUAGGAUAUCAGCACGAUAAGUGCUGAGAAGGACAACCAGCUC | 14.6 nM | 15.6 nM | – | –
7 | UGGUACAACGGAGGAUAUCAUGUAGAUACAUGAGGAUCACCCAUGUCGAUGGAGACAUCGGAGAUUGAGAAGGCCGUUGUACCU | – | – | 692 nM | 30.1 nM
8 | UUUCAGUCAGGAUAUCGUUAAUUUAAUUGUUUGUUUUAGUUCGAGAAGGGACAUGAGGAUCACCCAUGUACUUU | 20 nM | 20 nM | – | –
9 | UUAUUAAGUGUGAGGAUAUGCUGGUCCUUGGAUCAGCAGAAGGCACAUGAGGAUCACCCAUGUACUUUAUAAAU | 15.7 nM | 46.6 nM | – | –
10 | CAGUACUGAGGAUAUACAUGAGGAUCACCCAUGUGUUCCAGCUAGGAAACUAGCAAAUGUAGAAGGCAGUACUG | 212 nM | 317 nM | – | –
11 | ACAUGAGGAUCACCCAUGUUAAAUGAGGAUAUAUGACUGCACAUGAGGUUCACCCAUGUUCUACCGUAGAAGGUAUAAAUAAUU | – | – | 71.7 nM | 76.1 nM
12 | UGGUACUAGGGAGGAUAUGGGAAGAUACAUGAGGAUCACCCAUGUUUGAGAAUGCCGAGAGGCAACUAGAAGGCCCUAGUACCU | – | – | 430 nM | 18.1 nM
13 | AGCAAGCGAGGAUAUGCUCGGGUUGCUUGUCGAGAGGAUACACAUGAGGAUCACCCAUGUAGAAGGUGUAUAAA | 37.7 nM | 28.4 nM | – | –
14 | AUCAAUCACAUAGGAUAUAGAAUAUUAUAUUUUUACAUGAGGAUCACCCAUGUUUUAUUGGGAUUCUAGAAGGAUGAGUUAUUA | – | – | 130 nM | 118 nM
15 | GAUUUGUGAGGAUAUACAUGAGGAUCACCCAUGUGUGUCCAUACGCGUGAGUCUUCAUGUAGAAGGCGCGGGUC | 17.1 nM | 15.6 nM | – | –
16 | AUGGACGCAGGAUAUACAUGAGGAUCACCCAUGUGAGGUAGGUAAGUAGGAAGUGAAGGUAGAAGGGCGAGAGA | 67.2 nM | 95.3 nM | – | –
17 | UUUCGGUGGCUGGAGGAUAUCCUGGUUGUUACAUGAGGAUCACCCAUGUGCCGCGCGGUGCGCUGGGAGAAGGCCGGCGGCCCUU | – | – | 37.7 nM | 16.1 nM
18 | GGUGGCGUGAUAACGCUAGAUAUAACAUGAGGAUCACCCAUGUAGGAUAUCCCGCCGAGAGGGCGGGAGAAGGACAAUCAAUGG | 45.2 nM | 47.2 nM | – | –
19 | GGAUAGGACAGAGGAUAUACGUGCUAGAGAUACUAGCAAAAUUUCCUCACAUGAGGAUCACCCAUGUAGAAGGGUGUCCUAUCG | 12.9 nM | 12.7 nM | – | –
20 | CGUAAGAUGCAGAAGGUGUUAGCUAGAGCUACGACAUGAGGAUCACCCAUGUACUAGAAACAGUACAAGGAUAUGCAUCUUACC | – | – | 18.8 nM | 6.58 nM
21 | CCUCAGUAAGGAUAUCAGCUUAGGAGGUUGGUAAUGAGAGCUGAGAAGGUACAUGAGGAUCACCCAUGUUAGUU | 30.6 nM | 76.4 nM | – | –
22 | AAGUGUCCUAAGGAUAUCGAAGCUAUCGGCUGCCGAGAAGGUAGGACAUGAGGAUCACCCAUGUACCGUGAGCC | 68.1 nM | 29.8 nM | – | –
23 | AACAGCUCGUCAGGAUAUAUUUUCCUUUUAUGUAUUUAUGUACAUGAGGAUCACCCAUGUUGUUUGUAGAAGGGACGAGCUGAA | 27.5 nM | 35.7 nM | – | –
24 | GCACAUGAGGAUCACCCAUGUCGGGAGGAUAUCUAGGCUGGGCGAUGCUAGGGCGGCCUCUGCUUAGAGAAGGCCCAUAAAAUC | – | – | 197 nM | 33.4 nM
25 | AAAAAACAAGGAUAUACGCACGAGGAUUGUCUUAAUUUUUGACAUGAGGAUCACCCAUGUAGAAGGUGUUAAAA | 75.7 nM | 79.2 nM | – | –
26 | GUAGAGUAGUGAGGAUAUACGAGAUCGAUAGAUCGGCGAUCCAAUUAUACAUGAGGAUCACCCAUGUAGAAGGCACUUCUCUAC | 12.6 nM | 116 nM | – | –
27 | GCCGGGUAGGCAGGAUAUCCUCGCGCAAACACAUGAGGAUCACCCAUGUACACAAAACGUGAUAUGGAGAAGGGCCAACCCACG | – | – | 24.1 nM | 5.8 nM
28 | CAGGUAGACUGAGGAUAUACAAGACUUAGUCUAUCUAGGUCAUUAACCACAUGAGGAUCACCCAUGUAGAAGGCAGUCUGCCUG | 17.7 nM | 23.9 nM | – | –

Row | Sequence | apparent Kd [1] | apparent Kd [2] | apparent Kd [3] | apparent Kd [4]
29 | GGUACGCAUGUAGGAUAUCGAGCUCAAAGAGCUCGAGAAGGACAUGAGGAUCACCCAUGUCCUCACAGACAGUGAGGGCGUACC | 18 nM | 26.5 nM | – | –
30 | GCCUAAAGUGAGGAUAUCUAGCGCGUAAAGGCAGGAGAAGGUGCAACAUGAGGAUCACCCAUGUAGGCUGUCUA | 19.5 nM | 20 nM | – | –
31 | GGUUAGGACAGAGGAUAUACGUGCUAGAGAUACUAGCAAAAUUUCCUCACAUGAGGAUCACCCAUGUAGAAGGCUGUCCUAUCG | 16.4 nM | 434 nM | – | –
32 | AUAAAGUGAGGAUAUACAUGAGGAUCACCCAUGUGAAAGUCUAAAAAAAUGACAAAAAGUAGAAGGCACAAAUA | 23.8 nM | 24.3 nM | – | –
33 | CACCCUGAUGUCAGGAUAUGCGCGUCGCGCCUCGAGCAGAAGGGACAUGAGGAUCACCCAUGUUGUCUCUUGGG | 48.9 nM | 98.7 nM | – | –
34 | AACAUACUGUACAUGAGGAUCACCCAUGUUCGGGCACUGUACAGAAGGCACGGGCAAAUGCGAGGUGAGGAUAUGUAGUUAGUG | – | – | 122 nM | 49.8 nM
35 | UGGUACAUGGGAGGAUAUGGGUUGAUAACAUGAGGAUCACCCAUGUUAAAUAUCGCGAGAGCGAACUAGAAGGCCCAUGUACCU | – | – | 715 nM | 45.1 nM
36 | GACGAGGGAGGAUAUGCACGAGGGAUAUCUGACAUGCCUAUACAUGAGGAUCACCCAUGUAGAAGGCCCAGAUA | 10.6 nM | 13.1 nM | – | –
37 | CUUCUGUCAGGAUAUGCGAAUCACCACUAGGUCAGUGGUGAGCAGAAGGGACAUGAGGAUCACCCAUGUAAAGU | 37 nM | 166 nM | – | –
38 | UGCUGUGUCAGAGGAUAUACACCUAUAAUCCAUUGCAAAUAGCGAUGGACAUGAGGAUCACCCAUGUAGAAGGCUGUCACAGCA | 214 nM | 647 nM | – | –
39 | GUGGUCAGACAUGAGGAUCACCCAUGUGGAAUAAAUAACACACAGGAUAUCGAAUAUAAAAUAUACGAGAAGGGUGGAUUGGUG | – | – | 388 nM | 209 nM
40 | GCUGCGUACGCAGGAUAUACAUGAGGAUCACCCAUGUAACUCGAACUCUAAGCGGGUGCGCGCAUGUAGAAGGGCGGGCGAGCC | 35 nM | 67.9 nM | – | –
41 | GCUGUCGCAUGAGGAUAUGGUCAGCUUUGCUGACCAGAAGGCAUGUCAAUAGACAUGAGGAUCACCCAUGUAGUUAAGACAGCA | – | – | 717 nM | 49.2 nM
42 | AGGAAGUCAGGAUAUGCUGCUCGUCACUUGCGUGAUGAGUAGCAGAAGGGACAUGAGGAUCACCCAUGUAAAAA | 52.6 nM | 57.9 nM | – | –
43 | GCGCAAGCAUGAGGAUAUUUAUUAAAUAAUAAUAAAGAAGGCAUGUCAAAUGACAUGAGGAUCACCCAUGUUGGCAAAAUGCGC | – | – | 45.9 nM | 9.77 nM
44 | CUUUCGUUAGCAGGAUAUGGACAGGCCUGUCCGUCUUGAGUCUGUAACAUGAGGAUCACCCAUGUCCAGAAGGGCUCGAAGGGA | 8.04 nM | 15 nM | – | –
45 | GGAUCGAUGUAGAAGGCUGUCCUAAAAUAGGACAGAGGAUAUACAUGAGGAUCACCCAUGUACUCCUUUAAAAUGAUCCAAAUA | 5.53 nM | 10.3 nM | – | –
46 | GGGUACAUCGGAGGAUAUCAUGUAAAUACAUGAGGAUCACCCAUGUCGAUGGAGUCAUCGGAGAUUGAGAAGGCCGAUGUACCG | – | – | 14 nM | 5.75 nM
47 | UGAUAACAUGUAGGAUAUCCAGCAUUGACCAUCGGAGAAGGACAUGAGGAUCACCCAUGUACCGAUACAAUGGGAUAACGCAAU | 15.4 nM | 18 nM | – | –
48 | GGGCCACAUGAGGAUCACCCAUGUAAACCCGUGCUCAGGGCACAGGAUAUGGGUCGGGAUGAGACCCAGAAGGGUGGUCUGGCC | – | – | 33.4 nM | 18.2 nM
49 | CCGAUAAUGUAGGAUAUCGUAUCGGAGACGAUACGAGAAGGACAAACAUGAGGAUCACCCAUGUUCCUUAACGG | 16.6 nM | 19.9 nM | – | –
50 | CGAUAGGACAGAGGAUAUACACAUGAGGAUCACCCAUGUAAUUACAAUUCUUGUGGUUCUUCCAUGUAGAAGGCUGUCCUAUCG | 113 nM | 335 nM | – | –
51 | UCGGAAUUCAAGAAGGACAUGAGGAUCACCCAUGUAGGAUAUUGACCCGAAUUGUGGGUUUUGCUGAUGCACUUCCCGAGGACA | – | – | 147 nM | 11.6 nM
52 | AUAUCUAUAUCAGGAUAUGGACAGGCCUGUCCGUAUUGAGACAGUAACAUGAGGAUCACCCAUGUCCAGAAGGGAUCGAUGUAU | 48 nM | 40.2 nM | – | –
53 | AAAUACCAAGGAUAUACAUGAGGAUCACCCAUGUACAAACCCGUGGAACGGAUCUUUGGUAGAAGGUGGACAUA | 13.9 nM | 11.9 nM | – | –
54 | GACUUGUCAGGAUAUCUUACAUAAACAUCGUAGUUACAAUUGGAGAAGGGACAUGAGGAUCACCCAUGUUUGGC | 28 nM | 25.4 nM | – | –
55 | UUUAUGUGAGGAUAUACGAAUAGUAAGUAAGUAUUACAGACGUAGAAGGCACAUGAGGAUCACCCAUGUGAACC | 38.5 nM | 78 nM | – | –
